Source: PMC8921320 (The Journal of Biological Chemistry, 2022)
“And” between values parts separate entries of the source, which are not always exact repeats. Equal entries are not always repeated. Where two headings read alike, the source gives them in different places. Square brackets hold non-standard residues; d marks the D form. Peptide text beside a SMILES is read from it. Orn(N5-OH,N5-Ac) = CC(=O)N(O)CCC[C@H](N)C(=O)O

What was measured:
EcoIutA = molecular target: T1, EcoIutA (Escherichia coli, UniProt B7LI14, T574C); assay: Fluorescence quenching binding, EcoIutA-FM sensor
T1 sequence (B7LI14 26-733 T574C): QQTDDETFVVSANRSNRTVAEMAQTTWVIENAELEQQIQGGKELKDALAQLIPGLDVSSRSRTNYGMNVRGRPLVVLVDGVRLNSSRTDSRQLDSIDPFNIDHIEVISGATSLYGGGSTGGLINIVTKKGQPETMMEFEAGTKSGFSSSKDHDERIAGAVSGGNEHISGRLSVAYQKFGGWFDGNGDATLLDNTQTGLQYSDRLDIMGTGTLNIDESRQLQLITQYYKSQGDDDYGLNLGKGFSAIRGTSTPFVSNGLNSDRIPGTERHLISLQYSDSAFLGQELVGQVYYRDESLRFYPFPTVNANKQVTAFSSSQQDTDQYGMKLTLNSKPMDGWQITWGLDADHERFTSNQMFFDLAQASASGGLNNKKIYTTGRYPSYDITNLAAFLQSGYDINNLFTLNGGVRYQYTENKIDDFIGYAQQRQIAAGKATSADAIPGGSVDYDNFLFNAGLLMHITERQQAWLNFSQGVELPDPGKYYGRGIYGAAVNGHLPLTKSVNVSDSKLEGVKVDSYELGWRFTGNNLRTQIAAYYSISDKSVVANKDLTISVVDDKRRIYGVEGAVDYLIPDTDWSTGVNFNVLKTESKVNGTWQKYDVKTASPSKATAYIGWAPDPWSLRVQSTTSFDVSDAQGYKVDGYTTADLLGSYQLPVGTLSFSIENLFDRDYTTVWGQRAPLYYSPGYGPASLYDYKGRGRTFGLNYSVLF

EcoFiu = assay: Fluorescence quenching binding, EcoFiu-FM sensor; design: species or system Escherichia coli
In short: (§1)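 Cys-mutant receptor made in E. coli hosts (entA, tonB+ or ΔtonB) grown in iron-deficient MOPS at 37 °C to late exponential phase. Cells washed in 50 mM NaHPO₄ pH 6.7, labeled in situ with 5 μM fluorescein maleimide for 15 min at 37 °C, quenched with 100 μM β-mercaptoethanol, then resuspended in PBS + 0.2% glucose. Binding used 2.5 × 10⁷ cells in 2 ml, stirred at 37 °C. Iron complex added stepwise; 520 nm emission quenching read in triplicate; 1-F/F₀ vs [ligand] fitted to single-site model for KD.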

AbaFepA = assay type: binding, Acinetobacter baumannii
KpnIroN [1] = molecular target: T2, KpnIroN (Klebsiella pneumoniae, UniProt A0ACD7U953, T234C); assay: Fluorescence quenching binding, KpnIroN-FM sensor
T2 sequence (A0ACD7U953 25-724 T234C): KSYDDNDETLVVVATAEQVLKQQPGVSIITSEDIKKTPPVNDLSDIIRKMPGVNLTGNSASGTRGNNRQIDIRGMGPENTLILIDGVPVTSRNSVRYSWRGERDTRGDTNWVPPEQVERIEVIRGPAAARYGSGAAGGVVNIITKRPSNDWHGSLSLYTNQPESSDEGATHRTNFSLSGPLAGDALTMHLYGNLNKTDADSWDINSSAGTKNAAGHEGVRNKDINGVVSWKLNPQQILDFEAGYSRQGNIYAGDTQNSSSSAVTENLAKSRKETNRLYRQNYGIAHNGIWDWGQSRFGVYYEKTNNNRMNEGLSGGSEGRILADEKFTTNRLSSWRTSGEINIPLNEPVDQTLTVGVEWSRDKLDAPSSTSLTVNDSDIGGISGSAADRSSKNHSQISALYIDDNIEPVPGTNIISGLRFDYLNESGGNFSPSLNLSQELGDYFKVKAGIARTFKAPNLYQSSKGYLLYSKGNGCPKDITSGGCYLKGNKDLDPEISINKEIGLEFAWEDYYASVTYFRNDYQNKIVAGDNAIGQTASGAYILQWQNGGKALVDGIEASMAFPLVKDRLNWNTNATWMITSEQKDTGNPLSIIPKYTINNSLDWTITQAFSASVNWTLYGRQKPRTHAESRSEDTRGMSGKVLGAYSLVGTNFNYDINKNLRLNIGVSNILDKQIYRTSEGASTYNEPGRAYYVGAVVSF
In short: as §1

AbaPirA = assay: Fluorescence quenching binding, AbaPirA-FM sensor; design: species or system Acinetobacter baumannii
In short: as §1

AbaPiuA = assay: Fluorescence quenching binding, AbaPiuA-FM sensor; design: species or system Acinetobacter baumannii
In short: as §1

EcoCir = assay: Fluorescence quenching binding, EcoCir-FM sensor; design: species or system Escherichia coli
In short: as §1

EcoFepB = molecular target: T3, EcoFepB (Escherichia coli, UniProt P0AEL6, T297C); assay: Fluorescence quenching binding, purified EcoFepB-FM sensor
T3 sequence (P0AEL6 27-318 T297C): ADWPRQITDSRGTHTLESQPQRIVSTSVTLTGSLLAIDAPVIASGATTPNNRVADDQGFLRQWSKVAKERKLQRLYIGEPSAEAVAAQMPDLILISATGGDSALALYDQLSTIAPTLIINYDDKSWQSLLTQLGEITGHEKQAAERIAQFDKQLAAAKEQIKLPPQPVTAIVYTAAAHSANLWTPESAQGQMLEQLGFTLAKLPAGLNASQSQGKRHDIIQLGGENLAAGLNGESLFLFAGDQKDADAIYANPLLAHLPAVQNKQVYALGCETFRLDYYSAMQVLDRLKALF
In short: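 His-tagged T297C FepB expressed from pET28 in E. coli and purified by metal affinity chromatography. Labeled with 5 μM fluorescein maleimide at pH 6.77 for 15 min, then repurified by gel filtration. Apo or ferric siderophores added at increasing concentrations, with three quenching determinations per concentration. Mean values fitted to a single-site binding model to give KD.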

PaeFpvA = molecular target: T4, PaeFpvA (Pseudomonas aeruginosa, UniProt P48632, T660C); assay: Fluorescence quenching binding, PaeFpvA-FM sensor
T4 sequence (P48632 44-815 T660C): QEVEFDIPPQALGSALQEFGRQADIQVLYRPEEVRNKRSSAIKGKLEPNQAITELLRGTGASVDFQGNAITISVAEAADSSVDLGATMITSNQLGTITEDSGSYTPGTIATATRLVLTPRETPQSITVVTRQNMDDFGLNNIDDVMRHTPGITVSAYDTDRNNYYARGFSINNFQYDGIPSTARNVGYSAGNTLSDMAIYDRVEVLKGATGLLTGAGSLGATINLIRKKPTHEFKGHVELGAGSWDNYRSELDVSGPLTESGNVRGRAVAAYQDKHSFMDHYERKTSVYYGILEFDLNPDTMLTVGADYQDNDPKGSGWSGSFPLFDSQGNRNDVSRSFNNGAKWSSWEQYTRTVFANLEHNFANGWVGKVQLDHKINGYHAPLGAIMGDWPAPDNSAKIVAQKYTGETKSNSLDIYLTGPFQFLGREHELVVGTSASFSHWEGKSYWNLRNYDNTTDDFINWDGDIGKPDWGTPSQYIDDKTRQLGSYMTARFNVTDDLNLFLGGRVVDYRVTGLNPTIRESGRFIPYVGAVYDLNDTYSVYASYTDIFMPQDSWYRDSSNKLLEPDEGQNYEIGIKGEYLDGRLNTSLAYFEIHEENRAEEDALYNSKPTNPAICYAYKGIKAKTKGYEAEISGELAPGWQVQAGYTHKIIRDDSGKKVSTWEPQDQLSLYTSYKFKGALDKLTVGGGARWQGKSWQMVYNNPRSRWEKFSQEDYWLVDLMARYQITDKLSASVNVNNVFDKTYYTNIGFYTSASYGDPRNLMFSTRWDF
In short: as §1

[2] = molecular target: human siderocalin (HsaSCN) (Homo sapiens, UniProt P80188, Q148C); assay: Fluorescence quenching binding, purified HsaSCN-FM sensor; conditions: HsaSCN-FM (Q128C), purified protein
KpnFyuA = KpnFyuA (Klebsiella pneumoniae, UniProt A4GZD6, S653C); assay: Fluorescence quenching binding, KpnFyuA-FM sensor; conditions: 50% quenching
EcoFepA [3] = molecular target: T5, EcoFepA (Escherichia coli, UniProt P05825, A720C); assay: Fluorescence quenching binding, EcoFepA-FM sensor
T5 sequence (P05825 23-746 A720C): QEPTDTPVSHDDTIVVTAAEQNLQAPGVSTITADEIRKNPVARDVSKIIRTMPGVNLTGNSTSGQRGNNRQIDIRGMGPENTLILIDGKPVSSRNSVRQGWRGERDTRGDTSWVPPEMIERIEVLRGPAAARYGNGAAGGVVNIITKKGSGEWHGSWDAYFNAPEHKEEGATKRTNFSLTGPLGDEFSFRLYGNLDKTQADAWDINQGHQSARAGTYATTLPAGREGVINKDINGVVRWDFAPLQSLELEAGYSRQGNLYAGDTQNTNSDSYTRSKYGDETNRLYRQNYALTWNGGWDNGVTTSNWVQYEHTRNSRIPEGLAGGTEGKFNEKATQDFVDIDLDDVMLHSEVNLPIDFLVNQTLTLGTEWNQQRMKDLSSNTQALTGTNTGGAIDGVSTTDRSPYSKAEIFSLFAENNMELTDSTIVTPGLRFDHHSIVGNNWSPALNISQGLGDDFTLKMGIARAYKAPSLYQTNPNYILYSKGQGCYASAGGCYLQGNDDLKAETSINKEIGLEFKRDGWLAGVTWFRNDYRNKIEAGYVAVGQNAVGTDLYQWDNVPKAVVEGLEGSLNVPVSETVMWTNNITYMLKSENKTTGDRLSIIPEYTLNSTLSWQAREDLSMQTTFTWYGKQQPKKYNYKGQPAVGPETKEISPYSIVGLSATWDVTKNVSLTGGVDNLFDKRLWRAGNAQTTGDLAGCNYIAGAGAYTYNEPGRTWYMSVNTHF

KpnIroN [4] = molecular target: T2, KpnIroN; conditions: cited from earlier work
EcoFepA [5] = molecular target: T5, EcoFepA; conditions: cited from earlier work
[6] = test system: Iron-deficient Gram-negative bacteria, with maximally expressed chromosomal FepA; conditions: cited from earlier work

Sequence of human siderocalin (HsaSCN) (P80188 21-198 Q148C): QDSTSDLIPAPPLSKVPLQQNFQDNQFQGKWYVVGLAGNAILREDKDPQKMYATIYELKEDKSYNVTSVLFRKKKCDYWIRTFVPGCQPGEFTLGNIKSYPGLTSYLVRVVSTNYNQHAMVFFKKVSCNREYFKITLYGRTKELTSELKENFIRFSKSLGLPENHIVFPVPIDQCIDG

CC(=O)N(O)CCCC[C@H](NC(=O)CC(O)(CC(=O)N[C@@H](CCCCN(O)C(C)=O)C(=O)O)C(=O)O)C(=O)O.[Fe+3] [FeAbn, ferric aerobactin]
Kd (EcoIutA; EcoIutA-FM sensor, fluorescence quenching): 6 nM

CC(C)(O/N=C(\C(=O)N[C@@H]1C(=O)N2C(C(=O)[O-])=C(C[N+]3(CCNC(=O)c4ccc(O)c(O)c4Cl)CCCC3)CS[C@H]12)c1csc(N)n1)C(=O)O [FDC, cefidericol]
binding (in words) (EcoFiu): bound | binding (in words) (AbaFepA): bound | binding (in words) (KpnIroN [1]): bound | binding (in words) (AbaPirA): bound | binding (in words) (AbaPiuA): bound | binding (in words) (EcoCir): bound

O=C(O)c1cccc(O)c1O.[Fe+3] [FeDHB]
binding (in words) (EcoFiu): did not bind | binding (in words) (EcoFepB): bound | binding (in words) (PaeFpvA): weakly bound | Kd [2]: 330 nM

CC(C)(C1=N[C@@](C)(C(=O)O)CS1)[C@H](O)[C@@H]1CS[C@H]([C@H]2CSC(c3ccccc3O)=N2)N1.[Fe+3] [FeYbt]
Kd [2]: 11000 nM | Kd (KpnFyuA): 1 nM

O=C(N[C@H]1COC(=O)[C@@H](NC(=O)c2cccc(O)c2O)COC(=O)[C@@H](NC(=O)c2cccc(O)c2O)COC1=O)c1cccc(O)c1O [Ent, enterobactin]
binding (in words) (EcoFepB): bound | Kd (EcoFepA [3]): 27 nM

O=C(N[C@H]1COC(=O)[C@@H](NC(=O)c2cccc(O)c2O)COC(=O)[C@@H](NC(=O)c2cccc(O)c2O)COC1=O)c1cccc(O)c1O.[Fe+3] [FeEnt, ferric enterobactin]
binding (in words) (EcoFiu): bound | Kd (AbaFepA; AbaFepA-FM sensor, fluorescence quenching): ~25 nM and 17 nM | Kd (KpnIroN [4]): 0.4 nM | Kd (EcoFepB; EcoFepB-FM (T297C), purified protein): 43 µM | fold less affinity than EcoFepA (EcoFepB; FeEnt, EcoFepB-FM vs EcoFepA): about 100 fold | binding (in words) (PaeFpvA): weakly bound | fold higher affinity for FeEnt than for FeGEnt (EcoFepA [3]; EcoFepA-FM): ~300 fold | Kd [2]: 10 to 12 nM | binding (in words) (EcoCir): bound | Kd (EcoFepA [5]; ref 53, 68, 69, 70): 0.1 to 0.4 nM | Kd (EcoFepA [5]; ref 53): 0.4 nM | transport rate [6]: ~50 pmol/10^9 cells/min

CC(=O)N([O-])CCC[C@@H]1NC(=O)CNC(=O)CNC(=O)CNC(=O)[C@H](CCCN([O-])C(C)=O)NC(=O)[C@H](CCCN([O-])C(C)=O)NC1=O.[Fe+3] [Fc, ferrichrome] (cyclo(GGG[Orn(N5-OH,N5-Ac)][Orn(N5-OH,N5-Ac)][Orn(N5-OH,N5-Ac)]))
binding (in words) (EcoIutA): did not measurably bind | Kd [2]: 110 nM
